TRPC4 block – TRPC4 (mouse) channel inhibition; HEK293 TRPC4beta/mu-opioid, DAMGO-evoked Fluo4 calcium flux; hits give low values; B-score at 10 µM; 0.39% of 300,000 active;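 active = B-score over 3 SD under the library average, no early fluorescence shift, positive overall ratio signal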
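Assay system – HEK293 line stably carrying TRPC4beta and mu-opioid receptor · Doses – single dose · Detection – Fluo4 calcium-dye fluorescence, kinetic read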
TRPC6 activator – activates the mouse TRPC6 cation channel. B-score at 10 µM. AID 2550. Q61143. 0.13% of 310,000 active. HEK293-TRPC6 membrane potential dye fluorescence; hits give high values;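 active = B-score of the integrated fluorescence ratio above library mean plus 3 SD, and starting fluorescence ratio within library mean plus 5 SD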;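 also: higher score means more depolarization so channel activation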
TRPC4 potent – TRPC4 (mouse) allosteric potentiation | Q9QUQ5 | HEK293 TRPC4beta/mu-opioid, DAMGO EC20, Fluo-4 Ca2+ flux; hits give high values | B-score at 10 µM | 0.42% of 310,000 active;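 active = B-score of calcium response area above 5 SD of library B-scores, with initial fluorescence ratio within 5 SD of library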;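 also: B-score of integrated fluorescence ratio over time as area under calcium response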
TRPC6 inhibitor – inhibitors of mouse TRPC6 channel; Q61143; HEK293-TRPC6, membrane potential dye, ACh-evoked depolarization; hits give low values; B-score at 10 µM; 1.1% of 310,000 active; AID 2553;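 active = B-score under library mean minus 3 SD, initial fluorescence not abnormally high, positive integrated signal ratio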;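 also: B-score derived from integrated fluorescence ratio over the kinetic read; more negative B-score means stronger inhibition of depolarization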
TRPC4 agonist – opens the mouse TRPC4 cation channel; Q9QUQ5; HEK293 TRPC4beta/mu-opioid, Fluo4 calcium fluorescence; hits give high values; B-score at 10 µM; 0.49% of 310,000 active;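 active = B-score above 5 SD of library B-scores, and initial fluorescence ratio not above library mean plus 5 SD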;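 also: positive B-score marks a calcium rise read as TRPC4 activation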
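Test system: HEK293 cells stably co-expressing mouse TRPC4beta and mu-opioid receptor | Schedule: Fluo4 dye loading 45 min at room temperature, 110 s recording | Measured by: Kinetic Fluo4 calcium fluorescence, 5 s baseline at 1 Hz | Evaluation: B score of integrated ratio | Controls: Buffer (low) and maximal DAMGO (high)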
HEK293 MPD ctr – parental HEK293 nonspecific activity of TRPC6 modulators; membrane potential dye fluorescence; membrane potential signal change, % at 10 µM; shares compounds with TRPC6 inhibitor; 51% of 2,400 active;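 active = membrane potential signal moves up or down beyond 5 SD from buffer-only wells, on both duplicate plates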
HEK293 MPD ctr 2 – second check of TRPC6 modulator effects in parental HEK293 cells; inhibition, % at 10 µM; shares compounds with TRPC6 inhibitor; membrane potential dye fluorescence; after compound, maximal acetylcholine stimulation; AID 488926; 14% of 2,400 active;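 active = membrane potential signal drops by more than 5 SD from the mean control signal, in both duplicate plates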;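 also: plate controls were acetylcholine ECmax control wells for no effect and buffer only wells for full effect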
TRPC4 ctr mod – mouse TRPC4 off-target activity of TRPC6 modulators | shares compounds with TRPC6 inhibitor | HEK293 TRPC4/mu-opioid, membrane potential fluorescence | percent change from control (negative = decrease, positive = increase), % at 10 µM | 69% of 2,400 active | AID 488927;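 active = membrane potential signal moved up or down beyond 5 SD of buffer control wells, in both duplicate plates, actives on both sides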;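 also: plate controls were assay buffer wells for no effect and DAMGO maximal-effect wells for full effect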
TRPC4/MOR inh 2 – second check of whether TRPC6 modulators also affect mouse TRPC4; shares compounds with TRPC6 inhibitor; HEK293 TRPC4/mu-opioid, membrane potential dye fluorescence; stimulated with maximal-effect DAMGO; inhibition, % at 10 µM; 55% of 2,400 active; AID 488928;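 active = drop in membrane potential signal beyond 5 SD of the control wells in both duplicate plates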;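 also: TRPC4 counter screen for TRPC6 hits run under conditions tuned for TRPC6 not TRPC4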
TRPC6 block conf – confirmation of mouse TRPC6 inhibitors; shares compounds with TRPC6 inhibitor; HEK293-TRPC6, membrane potential dye, ACh-evoked depolarization; inhibition, % at 10 µM; 43% of 3,300 active; AID 488960;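 active = fluorescence ratio falls more than 5 SD below the full-stimulation control mean, in both duplicate runs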;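 also: integrated fluorescence ratio of peak minus minimum over baseline after agonist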
TRPC6 act confirm – mouse TRPC6 activator confirmation; shares compounds with TRPC6 inhibitor; HEK293-TRPC6 membrane potential dye fluorescence, FDSS; activation, % at 10 µM; 11% of 2,800 active;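 active = ratio signal rise beyond 5 SD above unstimulated control wells' mean, seen in both duplicate runs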;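 also: plate controls were buffer EC0 wells for no effect and acetylcholine ECmax response for full effect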
Active calls of the source: *; i = inactive; · = no result given; + = active, no number. Shown are actives, neighbours in structure and some others; about 2.3% of the full set was active somewhere.

SMILES	TRPC4 block	TRPC6 activator	TRPC4 potent	TRPC6 inhibitor	TRPC4 agonist	HEK293 MPD ctr	HEK293 MPD ctr 2	TRPC4 ctr mod	TRPC4/MOR inh 2	TRPC6 block conf	TRPC6 act confirm
Cc1c(-n2c(SCC(=O)C(C)(C)C)nc3ccccc3c2=O)c(=O)n(-c2ccccc2)n1C	i	i	i	i	i	·	·	·	·	·	·
c1csc(COc2ccccc2CNC2CCCCC2)c1	-10*	13*	i	-11*	i	514%*	120%*	109%*	90%*	111%*	163%*
c1ccc(-c2nc(NCCCn3ccnc3)c3ccccc3n2)cc1	i	i	i	-5.2*	i	-220%*	i	-50%*	72%*	61%*	i
N=c1c(C(=O)NCC2CCCO2)cc2c(=O)n3ccccc3nc2n1Cc1ccc(F)cc1 (configuration not stated)	i	i	i	-6*	i	i	i	-9.5%*	48%*	48%*	i
Cn1c(SCc2c(Cl)cccc2Cl)nnc1-c1cccs1	i	i	i	-6.6*	i	274%*	i	56%*	i	i	·
COc1cccc(CN2CCN(C(=O)c3cccc4ccccc34)CC2)c1	i	12*	i	i	i	i	i	10%*	i	i	33%*
N=c1c(C(=O)NCCc2ccccc2)cc2c(=O)n3ccccc3nc2n1CCCN1CCOCC1	i	i	i	i	i	·	·	·	·	·	·
Cc1cccc(N(C)c2ncnc3onc(-c4ccc(F)cc4)c23)c1C	i	i	i	i	i	·	·	·	·	·	·
CNC(=S)N/N=C/c1cn(Cc2c(F)cccc2Cl)c2ccccc12	i	i	i	-5.3*	i	i	i	i	i	i	·
CC(C)C[C@H](NC(=O)N1CCn2c1nc1ccccc12)C(=O)N[C@@H](C(=O)O)c1ccccc1	i	i	i	i	i	·	·	·	·	·	·
COc1ccc(C2CC2/C(=N/O)c2ccccn2)cc1 (configuration not stated)	i	i	i	i	i	·	·	·	·	·	·
OCC1(CCCc2ccccc2)CCN(Cc2ccc(F)cc2)CC1	i	i	i	i	i	·	·	·	·	·	·
CCNc1nc(SCC(N)=O)nc2sc3c(c12)CCN(C)C3	i	i	i	-6.6*	i	-196%*	i	-38%*	43%*	52%*	i
COC(=O)C1=NN(C(=O)c2ccc(Cl)cc2)C(O)(c2ccccc2)C1 (configuration not stated)	i	16*	i	i	59*	321%*	i	73%*	i	·	190%*

High-throughput results (PubChem)
